ChEMBL document CHEMBL4350976, “Sequence modification of heptapeptide selected by phage display as homing device for HT-29 colon cancer cells to improve the anti-tumour activity of drug delivery systems” (Eur J Med Chem, 2019)
Where a SMILES comes first, the peptide text is derived from it. The star is where a group is joined. X1 = COc1cccc2c1C(=O)c1c(O)c3c(c(O)c1C2=O)C[C@@](O)(/C(C)=N/OCC(=O)*)C[C@@H]3O[C@H]1C[C@H](N)[C@H](O)[C@H](C)O1

Legend:
[1] = Retention time of the compound using 0.1% TFA in water and 0.1% TFA in acetonitrile-water (80:20 v/v) as eluents by RP-HPLC analysis; type: physicochemical
Summary of the method: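 Analytical RP-HPLC. Eluent A was 0.1% TFA in water and eluent B was 0.1% TFA in acetonitrile-water (80:20, v/v). Gradient: 0% B held to 5 min, then to 90% B at 50 min. Flow 1 mL/min, detection at 220 nm. The column was a Phenomenex Aeris Peptide XB-C18 (250×4.6 mm, 3.6 μm) or a Nucleosil C18 (5 μm, 100 Å, 250×4.6 mm), depending on the conjugate series.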

HT-29 = assay: Cytostatic activity against human HT-29 cells preincubated for 24 hrs under serum free condition followed by compound washout and further incubation for 48 hrs in presence of serum by MTT assay; type: functional, cell-based
Summary of the method: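 HT-29 cells were exposed to the compound for 24 h, washed, and kept a further 48 h. Viability was read by MTT. Absorbances were normalized to untreated controls and fitted by nonlinear regression to dose-response curves to give IC50.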

With `COc1cccc2c1C(=O)c1c(O)c3c(c(O)c1C2=O)C[C@@](O)(/C(C)=N/OCC(=O)N[C@@H](CC(C)C)C(=O)N[C@@H](CCCNC(=N)N)C(=O)N[C@@H](CCCNC(=N)N)C(=O)N[C@@H](Cc1ccc(O)cc1)C(=O)N[C@H](C(=O)N[C@@H](Cc1cnc[nH]1)C(=O)N[C@@H](CC(C)C)C(=O)N[C@@H](CCC(=O)O)C(=O)N[C@@H](Cc1ccc(O)cc1)C(=O)N[C@@H](C)C(=O)N[C@H](C(N)=O)[C@@H](C)O)C(C)C)C[C@@H]3O[C@H]1C[C@H](N)[C@H](O)[C@H](C)O1` (X1-LRRYVHLEYAT-NH2) the Retention time [1] was 29.3 to 31.2 min and the IC50 (HT-29) was 29.5 µM.

With `COc1cccc2c1C(=O)c1c(O)c3c(c(O)c1C2=O)C[C@@](O)(/C(C)=N/OCC(=O)N[C@@H](CC(C)C)C(=O)N[C@@H](CCCNC(=N)N)C(=O)N[C@@H](CCCNC(=N)N)C(=O)N[C@@H](Cc1ccc(O)cc1)C(=O)N[C@H](C(=O)N[C@@H](Cc1cnc[nH]1)C(=O)N[C@@H](CC(C)C)C(=O)N[C@@H](Cc1ccccc1)C(=O)N[C@@H](Cc1ccc(O)cc1)C(=O)N[C@@H](CCC(=O)O)C(=O)N[C@H](C(N)=O)[C@@H](C)O)C(C)C)C[C@@H]3O[C@H]1C[C@H](N)[C@H](O)[C@H](C)O1` (X1-LRRYVHLFYET-NH2) the Retention time [1] was 31.9 to 33.1 min and the IC50 (HT-29) was 54.3 µM.

Compound `COc1cccc2c1C(=O)c1c(O)c3c(c(O)c1C2=O)C[C@@](O)(/C(C)=N/OCC(=O)N[C@@H](CC(C)C)C(=O)N[C@@H](CCCNC(=N)N)C(=O)N[C@@H](CCCNC(=N)N)C(=O)N[C@@H](Cc1ccc(O)cc1)C(=O)N[C@H](C(=O)N[C@@H](Cc1cnc[nH]1)C(=O)N[C@@H](CC(C)C)C(=O)N[C@@H](Cc1ccccc1)C(=O)N[C@@H](Cc1ccc(O)cc1)C(=O)N[C@@H](CCCCN)C(=O)N[C@H](C(N)=O)[C@@H](C)O)C(C)C)C[C@@H]3O[C@H]1C[C@H](N)[C@H](O)[C@H](C)O1` (X1-LRRYVHLFYKT-NH2) has a Retention time [1] of 30.5 to 32 min and an IC50 (HT-29) of 11.5 µM.

`COc1cccc2c1C(=O)c1c(O)c3c(c(O)c1C2=O)C[C@@](O)(/C(C)=N/OCC(=O)N[C@@H](CC(C)C)C(=O)N[C@@H](CCCNC(=N)N)C(=O)N[C@@H](CCCNC(=N)N)C(=O)N[C@@H](Cc1ccc(O)cc1)C(=O)N[C@H](C(=O)N[C@@H](Cc1cnc[nH]1)C(=O)N[C@@H](CC(C)C)C(=O)N[C@@H](Cc1ccccc1)C(=O)N[C@@H](Cc1ccc(O)cc1)C(=O)N[C@@H](CC(N)=O)C(=O)N[C@H](C(N)=O)[C@@H](C)O)C(C)C)C[C@@H]3O[C@H]1C[C@H](N)[C@H](O)[C@H](C)O1` (X1-LRRYVHLFYNT-NH2) gave a Retention_time [1] of 31.8 min and an IC50 (HT-29) of 15.4 µM.

Compound `COc1cccc2c1C(=O)c1c(O)c3c(c(O)c1C2=O)C[C@@](O)(/C(C)=N/OCC(=O)N[C@@H](CC(C)C)C(=O)N[C@@H](CCCNC(=N)N)C(=O)N[C@@H](CCCNC(=N)N)C(=O)N[C@@H](Cc1ccc(O)cc1)C(=O)N[C@H](C(=O)N[C@@H](Cc1cnc[nH]1)C(=O)N[C@@H](CC(C)C)C(=O)N[C@@H](Cc1ccccc1)C(=O)N[C@@H](Cc1ccc(O)cc1)C(=O)N1CCC[C@H]1C(=O)N[C@H](C(N)=O)[C@@H](C)O)C(C)C)C[C@@H]3O[C@H]1C[C@H](N)[C@H](O)[C@H](C)O1` (X1-LRRYVHLFYPT-NH2) has a Retention_time [1] of 31.6 min and an IC50 (HT-29) of 10.9 µM.

For `COc1cccc2c1C(=O)c1c(O)c3c(c(O)c1C2=O)C[C@@](O)(/C(C)=N/OCC(=O)N[C@@H](CC(C)C)C(=O)N[C@@H](CCCNC(=N)N)C(=O)N[C@@H](CCCNC(=N)N)C(=O)N[C@@H](Cc1ccc(O)cc1)C(=O)N[C@H](C(=O)N[C@@H](Cc1cnc[nH]1)C(=O)N[C@@H](CC(C)C)C(=O)N[C@@H](Cc1ccccc1)C(=O)N[C@@H](Cc1ccc(O)cc1)C(=O)N[C@@H](CO)C(=O)N[C@H](C(N)=O)[C@@H](C)O)C(C)C)C[C@@H]3O[C@H]1C[C@H](N)[C@H](O)[C@H](C)O1` (X1-LRRYVHLFYST-NH2), the Retention time [1] was 32.1 to 32.9 min and the IC50 (HT-29) was 17.7 µM.

Compound `COc1cccc2c1C(=O)c1c(O)c3c(c(O)c1C2=O)C[C@@](O)(/C(C)=N/OCC(=O)N[C@@H](CC(C)C)C(=O)N[C@@H](CCCNC(=N)N)C(=O)N[C@@H](CCCNC(=N)N)C(=O)N[C@@H](Cc1ccc(O)cc1)C(=O)N[C@H](C(=O)N[C@@H](Cc1cnc[nH]1)C(=O)N[C@@H](CC(C)C)C(=O)N[C@@H](CCCCN)C(=O)N[C@@H](Cc1ccc(O)cc1)C(=O)N[C@@H](C)C(=O)N[C@H](C(N)=O)[C@@H](C)O)C(C)C)C[C@@H]3O[C@H]1C[C@H](N)[C@H](O)[C@H](C)O1` (X1-LRRYVHLKYAT-NH2) has a Retention time [1] of 28.2 to 30.1 min and an IC50 (HT-29) of 50.3 µM.

`COc1cccc2c1C(=O)c1c(O)c3c(c(O)c1C2=O)C[C@@](O)(/C(C)=N/OCC(=O)N[C@@H](CC(C)C)C(=O)N[C@@H](CCCNC(=N)N)C(=O)N[C@@H](CCCNC(=N)N)C(=O)N[C@@H](Cc1ccc(O)cc1)C(=O)N[C@H](C(=O)N[C@@H](Cc1cnc[nH]1)C(=O)N[C@@H](CC(C)C)C(=O)N[C@@H](CC(C)C)C(=O)N[C@@H](Cc1ccc(O)cc1)C(=O)N[C@@H](C)C(=O)N[C@H](C(N)=O)[C@@H](C)O)C(C)C)C[C@@H]3O[C@H]1C[C@H](N)[C@H](O)[C@H](C)O1` (X1-LRRYVHLLYAT-NH2) showed a Retention time [1] of 31.1 to 33.1 min and an IC50 (HT-29) of 7.5 µM.

`COc1cccc2c1C(=O)c1c(O)c3c(c(O)c1C2=O)C[C@@](O)(/C(C)=N/OCC(=O)N[C@@H](CC(C)C)C(=O)N[C@@H](CCCNC(=N)N)C(=O)N[C@@H](CCCNC(=N)N)C(=O)N[C@@H](Cc1ccc(O)cc1)C(=O)N[C@H](C(=O)N[C@@H](Cc1cnc[nH]1)C(=O)N[C@@H](CC(C)C)C(=O)N[C@@H](CC(N)=O)C(=O)N[C@@H](Cc1ccc(O)cc1)C(=O)N[C@@H](C)C(=O)N[C@H](C(N)=O)[C@@H](C)O)C(C)C)C[C@@H]3O[C@H]1C[C@H](N)[C@H](O)[C@H](C)O1` (X1-LRRYVHLNYAT-NH2) showed a Retention time [1] of 29 to 30.8 min and an IC50 (HT-29) of 28 µM.

Work on `COc1cccc2c1C(=O)c1c(O)c3c(c(O)c1C2=O)C[C@@](O)(/C(C)=N/OCC(=O)N[C@@H](CC(C)C)C(=O)N[C@@H](CCCNC(=N)N)C(=O)N[C@@H](CCCNC(=N)N)C(=O)N[C@@H](Cc1ccc(O)cc1)C(=O)N[C@H](C(=O)N[C@@H](Cc1cnc[nH]1)C(=O)N[C@@H](CC(C)C)C(=O)N[C@H](C(=O)N[C@@H](Cc1ccc(O)cc1)C(=O)N[C@@H](C)C(=O)N[C@H](C(N)=O)[C@@H](C)O)[C@@H](C)O)C(C)C)C[C@@H]3O[C@H]1C[C@H](N)[C@H](O)[C@H](C)O1` (X1-LRRYVHLTYAT-NH2) yielded a Retention_time [1] of 29 min and an IC50 (HT-29) of 21.7 µM.

Work on `COc1cccc2c1C(=O)c1c(O)c3c(c(O)c1C2=O)C[C@@](O)(/C(C)=N/OCC(=O)N[C@@H](CC(C)C)C(=O)N[C@@H](CCCNC(=N)N)C(=O)N[C@@H](CCCNC(=N)N)C(=O)N[C@@H](Cc1ccc(O)cc1)C(=O)N[C@H](C(=O)N[C@@H](Cc1cnc[nH]1)C(=O)N[C@@H](CC(C)C)C(=O)N[C@@H](Cc1ccc(O)cc1)C(=O)N[C@@H](Cc1ccc(O)cc1)C(=O)N[C@@H](C)C(=O)N[C@H](C(N)=O)[C@@H](C)O)C(C)C)C[C@@H]3O[C@H]1C[C@H](N)[C@H](O)[C@H](C)O1` (X1-LRRYVHLYYAT-NH2) yielded a Retention time [1] of 30.8 to 31.7 min and an IC50 (HT-29) of 38.4 µM.

In the case of `COc1cccc2c1C(=O)c1c(O)c3c(c(O)c1C2=O)C[C@@](O)(/C(C)=N/OCC(=O)N[C@H](C(=O)N[C@@H](Cc1cnc[nH]1)C(=O)N[C@@H](CC(C)C)C(=O)NCC(=O)N[C@@H](Cc1ccc(O)cc1)C(=O)N[C@@H](C)C(=O)N[C@H](C(N)=O)[C@@H](C)O)C(C)C)C[C@@H]3O[C@H]1C[C@H](N)[C@H](O)[C@H](C)O1` (X1-VHLGYAT-NH2), the Retention_time [1] is reported as 26.1 min.
